Assay results gathered from unrelated publications.
Each line is one published result; the experiments were not run side by side.
Target: SRSF protein kinase 2 (SRPK2, Homo sapiens, UniProt P78362)

Structure (SMILES) | assay | setting | remaining binding
Cc1nc(Cc2cccc(C(F)(F)F)c2)sc1-c1ccc(C(N)=O)nc1 | cell-free assay, competition with immobilised ligand | 1 µM | 100%
N[C@H]1CCN(c2nccc(-c3cnn4ncccc34)n2)C1 | binding | 1 µM | 62%
O=C(NCC1CCOCC1)c1n[nH]cc1NC(=O)c1c(F)cccc1F | binding, competition with immobilised ligand | 1 µM | 84%
CN(C)C(=O)Cn1cc(-c2nc(C3(c4ccc(-c5cnc(N)nc5)cc4)CC3)no2)cn1 | cell-free assay, competition with immobilised ligand | 1 µM | 91%
c1cncc(-c2cccc(Nc3nccc(NC4CCCCC4)n3)c2)c1 | binding, competition with immobilised ligand | 10 µM | 100%
CCOC(=O)c1cc2cc(-c3cc(C(=O)NCc4ccc(C(=O)O)cc4)nn3C)ccc2[nH]1 | cell-free assay, competition with immobilised ligand | 0.1 µM | 100%
F[C@@H]1CCN(c2nccc(-c3cnn4ncccc34)n2)C1 | binding | 1 µM | 80%
O=C(c1ccc(Nc2ncc(Cl)c(-c3ccc(Cl)s3)n2)cc1)N1CCC(N2CCCC2)CC1 | binding, competition with immobilised ligand | 1 µM | 89%
Cc1cnn2ncc(-c3ccnc(N(C)C)n3)c2c1 | binding | 1 µM | 100%
C=CC(=O)N1CCC(C(=O)NCC(=O)N2CCN(c3nc(-c4cnc(N)nc4C(F)F)nc(N4CCOCC4)n3)CC2)CC1 | binding, competition with immobilised ligand | 1 µM | 100%
c1cnn2ncc(-c3ccnc(N4CCC45COC5)n3)c2c1 | binding | 1 µM | 70%
O=C1NC(c2ccccn2)Sc2ccccc21 (stereo not drawn) | cell-free assay, competition with immobilised ligand | 1 µM | 100%
COc1cnc(Nc2cccc(S(N)(=O)=O)c2)nc1N1CCN(c2ccccc2)C(=O)C1 | binding, competition with immobilised ligand | 1 µM | 89%
Cc1nc(N2CC[C@@H](O)C2)ncc1-c1cc(C(F)(F)F)cc2[nH]ncc12 | binding, competition with immobilised ligand | 1 µM | 100%
O=C(NCCCN1CCOCC1)c1ccc(Nc2ncc(Cl)c(-c3ccc(Cl)s3)n2)cc1 | binding, competition with immobilised ligand | 1 µM | 75%
CC(=O)C1=C(C)N(c2cccc(C(F)(F)F)c2)C(=O)N[C@@H]1c1ccc(C#N)nc1 | cell-free assay, competition with immobilised ligand | 1 µM | 100%
CN(C)c1nccc(-c2cnn3ncccc23)n1 | binding | 1 µM | 100%
CCN1CCN(Cc2ccc(C(=O)Nc3ccc(C)c(Oc4ccc5c(c4)CC(=O)N5)c3)cc2C(F)(F)F)CC1 | binding, competition with immobilised ligand | 1 µM | 100%
Nc1ncc2c(n1)-c1c([nH]c3ccc(C#CC4CC4)cc13)CCCC2 | binding, competition with immobilised ligand | 1 µM | 82%
C[C@H]1CCN(c2nccc(-c3cnn4ncccc34)n2)C1 | binding | 1 µM | 93%
O=C(c1ccc(Nc2ncc(Cl)c(-c3cc4ccccc4s3)n2)cc1)N1CCC(N2CCCC2)CC1 | binding, competition with immobilised ligand | 1 µM | 99%
